Test results published in PMC6133075 (European Journal of Drug Metabolism and Pharmacokinetics, 2018).
“And” between values parts separate entries of the source, which are not always exact repeats. Identical values can stand only once. Like-named read-outs stand apart in the source and are kept apart here.

How the values were obtained:
[1] = rat lungs; cited from earlier work
[2] = treosulfan to S,S-EBDM; S,S-EBDM to (2S,3S)-1,2:3,4-diepoxybutane; cited from earlier work
[3] = assay type: in vivo, Wistar rats; settings: for mean Ke/p (RBC/plasma partition coefficient): mean (± SD) of all 12 rats, 1 and 4 h after i.p. treosulfan 500 mg/kg; for Cp: plasma; for Ce: red blood cells
Outline: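 Wistar rats, 10 weeks old (6 male, 6 female), received a single i.p. bolus of 500 mg/kg in sterile water (10 mL/kg), with ketamine/xylazine anaesthesia. K2EDTA cardiac blood was taken at 1 or 4 h and spun at 3645×g for 5 min at 20 °C. Plasma and RBC were acidified with citric acid; RBC were lysed by three freeze–thaw cycles. HPLC–MS/MS used codeine as internal standard. Ke/p = Ce/Cp.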

[4] = assay type: in vitro ADME, rat; settings: three freeze-thaw cycles, n = 3, range of means over QC levels
Outline: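 Freeze–thaw stability of quality-control samples prepared by spiking drug-free rat plasma and drug-free RBC lysate (from three freeze–thaw cycles) at treosulfan 5.5, 55 and 800 μM and S,S-EBDM 9.4 and 94 μM. Samples were processed like study samples and assayed by HPLC–MS/MS. Stability was taken as the final/initial concentration ratio and reported as the range of means across QC levels.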

[5] = rat plasma; cited from earlier work
[6] = individual female rats, 1 h after i.p. bolus treosulfan 500 mg/kg
[7] = individual female rats, 4 h after i.p. bolus treosulfan 500 mg/kg
[8] = individual male rats, 1 h after i.p. bolus treosulfan 500 mg/kg
[9] = individual male rats, 4 h after i.p. bolus treosulfan 500 mg/kg

| mean Ke/p (RBC/plasma partition coefficient) [3] | Cp [3, 6] | Cp [3, 7] | Cp [3, 8] | Cp [3, 9] | Ce [3, 8] | Ce [3, 9] | Stability (final/initial concentration) ([4]; rat RBC lysate) | Stability (final/initial concentration) ([4]; rat plasma) | Compound | tissue-to-plasma concentration ratio [1] | t1/2 of nonenzymatic epoxidation [2] | unbound fraction [5] |
| --- | --- | --- | --- | --- | --- | --- | --- | --- | --- | --- | --- | --- |
| 0.60 ± 0.09 | 64 µM and 22 µM | 5.6 µM and 6.2 µM | 58 µM and 61 µM and 3.6 µM | 8.4 µM and 5.5 µM | 36 µM and 34 µM and 2.1 µM | 6.7 µM and 3.5 µM | 86.7–89.8% | 88.3–89.4% | CS(=O)(=O)OC[C@H](O)[C@@H]1CO1 [S,S-EBDM, (2S,3S)-1,2-epoxy-3,4-butanediol 4-methanesulfonate] | ~0.6 | 3.4 h | ≥ 0.94 |
| 0.74 ± 0.12 | 1164 µM and 300 µM and 349 µM | 113 µM and 83 µM | 943 µM and 1189 µM and 28.8 µM | 112 µM and 120 µM and 30 µM | 704 µM and 779 µM and 24.2 µM | 94 µM and 87 µM and 26 µM | 85.8–104.8% | 90.7–108.8% | CS(=O)(=O)OC[C@H](O)[C@@H](O)COS(C)(=O)=O [Treosulfan] | about 0.8 | 1.5 h | ≥ 0.94 |
